Series [1] is described as follows: melting temperature; fluorescence melt of hairpins on a sequencing array, two-state fit, raised by 9.35 °C to match UV melts. As to conditions: sodium 0.088 M. The procedure, abridged:
(§1)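 Folding enthalpy and melting temperature come from bootstrapped two-state fits to Cy3 fluorescence of library hairpins carrying annealed Cy3 and quencher oligos on a sequenced MiSeq flow cell. Imaging was done in 50 mM Na-HEPES pH 8.0, 25 mM NaCl, stepping by 2.5 °C up to 60 °C, and signals were normalised to pre-quench Cy3 and to control constructs. Results of four replicates were combined by inverse variance, and fitted temperatures were raised by 9.35 °C to match UV melts.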

The nature of series [2]: folding enthalpy; higher = less favourable; fluorescence melt of hairpins on a sequencing array, two-state fit. The settings on record: sodium 0.088 M. A digest of the protocol: as §1

Regarding GATCACGTCTGTGATC ((((((....)))))), the Tm in series [1] amounted to 59.5 °C. Further, in series [2], the folding enthalpy was -37.7 kcal/mol.

Take GCATACGAAAGTATTTGC ((((((....)))..))): the Tm in series [1] was determined as 32.9 °C. Further, in series [2], the folding enthalpy is -17.1 kcal/mol.

Turning to GCATTCGAAAGAATGTGC ((((((....)))..))), the Tm in series [1] stood at 50.6 °C. In addition, the folding enthalpy in series [2] was -36.8 kcal/mol.

On to GTTTACCGAAAGGTCAAC (((.(((....))).))), for which the Tm in series [1] came out at 39.1 °C. Moreover, in series [2], the folding enthalpy is -24.8 kcal/mol.

In the case of GAGAAAGGAAACTTTCCC (.(((((....))))).), the Tm in series [1] worked out at 25.1 °C. For the same sequence, the folding enthalpy in series [2] was -12.3 kcal/mol.

Consider GGCTAGGAAACTAGCC ((((((....)))))), for which the Tm in series [1] stood at 60.4 °C. Also, the folding enthalpy in series [2] was -34.8 kcal/mol.

Consider GCGTGGCGAAAGCGAAGC ((.(.((....)).).)), for which, in series [1], the Tm turned out to be 50.5 °C. Moreover, the folding enthalpy in series [2] was -16.9 kcal/mol.

Consider GATCGAGGGCTCGATC ((((((....)))))), for which, in series [1], the Tm amounted to 53.5 °C. The folding enthalpy in series [2] was -46.3 kcal/mol.

As to GCCATCGAAAGATCCGGC ((((((....)))..))), the Tm in series [1] is 33.2 °C. The folding enthalpy in series [2] was -19.6 kcal/mol.

Take GCACTGTCGAAAGACTGC (((..(((....)))))): the Tm in series [1] was 39.4 °C. Also, the folding enthalpy in series [2] is -15.9 kcal/mol.

Consider GGCCTCGAAAGAGGGGCC ((((((....)))..))), for which, in series [1], the Tm stood at 54.9 °C. Moreover, the folding enthalpy in series [2] was -23 kcal/mol.

Turning to GTTGGAGGAAACTTCAAC ((((.((....)).)))), the Tm in series [1] turned out to be 41.9 °C. The folding enthalpy in series [2] was -31.4 kcal/mol.

As to GACGCCGAAAGGCCAGTC ((((((....)))..))), the Tm in series [1] is 40.7 °C. In addition, the folding enthalpy in series [2] is -15 kcal/mol.

In the case of CATCCGAAAGGATG (((((....))))), the Tm in series [1] stood at 63.1 °C. Besides, the folding enthalpy in series [2] was -25.8 kcal/mol.

Turning to GACAACGAAAGTTCGTC ((((((....))).))), the Tm in series [1] is 42.6 °C. In addition, the folding enthalpy in series [2] is -21 kcal/mol.

For the sequence GGTATGGGAAACTATACC (((((.(....).))))), in series [1], the Tm turned out to be 41.4 °C. Further, the folding enthalpy in series [2] was -26.6 kcal/mol.

As for GAGTTAGAAATAACTC ((((((....)))))), in series [1], the Tm is 43.2 °C. Besides, the folding enthalpy in series [2] was -31.5 kcal/mol.

GCCACAGGAAACTGCGGC (((.(((....))).))): in series [1], the Tm is 52 °C. Also, the folding enthalpy in series [2] is -56.4 kcal/mol.

As for GGGGGCGGAAACGTCCCC ((((.((....)).)))), the Tm in series [1] amounted to 67.4 °C. In series [2], the folding enthalpy is -22.5 kcal/mol.

On to GACGACGGAAACATCGTC (((((.(....).))))), for which, in series [1], the Tm was 45.7 °C. In addition, the folding enthalpy in series [2] is -34.2 kcal/mol.

For GATCAGTGGGCTGATC ((((((....)))))), in series [1], the Tm is 54.4 °C. For the same sequence, the folding enthalpy in series [2] is -48.6 kcal/mol.

In the case of GGAAGGCGAAAGCCGTCC (((.(((....))).))), the Tm in series [1] came out at 58 °C. Also, the folding enthalpy in series [2] was -15.5 kcal/mol.

Consider GCCCAACGAAAGTTAGGC (((.(((....))).))), for which the Tm in series [1] stood at 48.7 °C. The folding enthalpy in series [2] is -34.3 kcal/mol.

GCGTGCGAAAGCACCGC ((((((....))).))): the Tm in series [1] is 67.2 °C. Besides, in series [2], the folding enthalpy is -13.8 kcal/mol.

For the sequence GCCTAGCGAAAGCTGGC (((.(((....)))))), in series [1], the Tm was 64.8 °C. Further, in series [2], the folding enthalpy is -29.2 kcal/mol.

Consider GGTATCGAAAGATCGACC ((((((....)))..))), for which, in series [1], the Tm turned out to be 27.8 °C. For the same sequence, the folding enthalpy in series [2] was -16.9 kcal/mol.

GCGCTCGGAAACGAACGC (((.(((....))).))): the Tm in series [1] was determined as 55.7 °C. The folding enthalpy in series [2] is -38.5 kcal/mol.

Regarding GTTTGAGGAAACTCAAAC (((((((....))))))), the Tm in series [1] was determined as 55.8 °C. The folding enthalpy in series [2] is -36.8 kcal/mol.

With GATCTATTCTAGATC ((((((...)))))), the Tm in series [1] was 41.3 °C. Moreover, the folding enthalpy in series [2] was -27.6 kcal/mol.

As for GATCGGGGGTCCGATC ((((((....)))))), the Tm in series [1] came to 57 °C. Also, the folding enthalpy in series [2] was -34.3 kcal/mol.

Regarding GCGTCACGAAAGTGTCGC (((.(((....))).))), the Tm in series [1] came to 63.4 °C. Also, the folding enthalpy in series [2] is -42.4 kcal/mol.

In the case of GCGGCGCGAAAGCACGGC ((.(.((....)).).)), the Tm in series [1] came out at 56.4 °C. Moreover, the folding enthalpy in series [2] was -20.5 kcal/mol.

With GTTAGGGCGAAAGCCAAC (((..(((....)))))), in series [1], the Tm came out at 29.3 °C. Further, the folding enthalpy in series [2] was -8.42 kcal/mol.

Consider GCATCCGAAAGGATTTGC ((((((....)))..))), for which, in series [1], the Tm stood at 43.9 °C. Further, the folding enthalpy in series [2] is -18.5 kcal/mol.

For the sequence GCGACCGAAAGGTGCGC ((((((....))).))), the Tm in series [1] was found to be 67.1 °C. For the same sequence, the folding enthalpy in series [2] is -28.9 kcal/mol.

Consider GATCCTCAAAGGATC ((((((...)))))), for which, in series [1], the Tm is 50.6 °C. The folding enthalpy in series [2] is -32.1 kcal/mol.

As to GGCATCGGAAACGGTGTC (.((.((....)).)).), in series [1], the Tm amounted to 44.8 °C. In series [2], the folding enthalpy is -25.7 kcal/mol.
